Where “and” joins values, the source holds several entries; their conditions need not be identical. Equal entries are not always repeated.

In experiment [1] the target is T1, Adenosine receptor A1 (Rattus norvegicus, UniProt P25099).
T1 sequence (P25099 whole entry): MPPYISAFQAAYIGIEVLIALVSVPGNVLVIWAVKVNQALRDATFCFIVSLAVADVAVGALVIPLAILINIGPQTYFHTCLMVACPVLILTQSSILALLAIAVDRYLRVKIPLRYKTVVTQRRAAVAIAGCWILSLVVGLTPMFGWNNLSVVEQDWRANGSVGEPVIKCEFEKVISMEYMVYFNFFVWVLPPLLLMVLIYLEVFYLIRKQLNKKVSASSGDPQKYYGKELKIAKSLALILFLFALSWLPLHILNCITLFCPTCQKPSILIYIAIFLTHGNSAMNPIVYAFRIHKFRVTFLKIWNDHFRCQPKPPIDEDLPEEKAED
Kind of experiment: Displacement of [3H]DPCPX (without GTP) from Adenosine A1 receptor of rat cortical membrane. The method, boiled down: (§1)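 Rat cerebral cortex membranes, antagonist radioligand [3H]DPCPX, displacement run both with and without 1 mM GTP. Apparent Ki derived under each condition; their ratio gives the GTP shift. Two to three independent experiments, each in duplicate.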
(Displacement assays read how much labelled ligand stays bound in the presence of the test substance.)

Experiment [2] deals with T1, Adenosine receptor A1. Kind of experiment: Displacement of [3H]DPCPX (with GTP) from Adenosine A1 receptor of rat cortical membrane. The method, boiled down:
as §1

In experiment [3] the target is T2, Adenosine receptor A1 (Rattus norvegicus) (UniProt P25099).
T2 sequence (whole entry): T1 sequence (P25099 whole entry)
Kind of experiment: Relative affinities for rat Adenosine A1 receptor in the presence and absence of GTP. Summed up: (§2)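 Rat cortical membranes. [3H]DPCPX displacement run with and without 1 mM GTP. The GTP shift is the ratio of apparent Ki with GTP to Ki without GTP. Data from two to three independent experiments, each in duplicate.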

The next experiment deals with Adenosine A2 receptor (Rattus norvegicus, UniProt P29276+P30543). Description: Displacement of [3H]-CGS- 21680 from Adenosine A2 receptor of rat striatal membranes. It counts as cell membranes, Membrane.
The subject of experiment [4] is Rattus norvegicus. Description: Effect on heart rate was measured after intravenous administration (8 mg/kg) in rat. The format is functional. The method, boiled down:
(§3)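 Adult male SPF Wistar rats (200-250 g), conscious, free-ranging, arterial catheter. 30 min accommodation, then 15 min baseline recording before i.v. infusion in 20% (v/v) DMSO/water. Arterial pressure and heart rate monitored continuously for 5.5 h. Vehicle-only controls; dosing 10:00-11:00 a.m. Maximum reduction from pre-administration level reported as mean ± SE.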

Experiment [5] has as its system Rattus norvegicus. Description: Mean arterial pressure was recorded in conscious, normo tensive and unrestrained rats that received an intravenous infusion of drugs at a dose of 8 mg/kg. It counts as functional, Artery. The method, boiled down: as §3
The test system of experiment [6] is Rattus norvegicus. Description: Maximum reduction heart rate of rat at a dose of 8.0 mg/kg. It counts as functional. Summed up:
as §3

For experiment [7], the system named is Rattus norvegicus. Description: Effect on heart rate was measured after intravenous administration (4.8 mg/kg) in rat. It counts as functional. Summed up: (§4)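 Conscious, free-ranging, normotensive male SPF Wistar rats (200-250 g). Intravenous infusion in 20% (v/v) DMSO/water; vehicle-only controls. Arterial catheter; 30 min accommodation. Heart rate and arterial blood pressure recorded continuously from 15 min before dosing (baseline) through 5.5 h. Dosing done between 10:00 and 11:00 a.m. Values given as means ± SE.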

For experiment [8], the system named is Rattus norvegicus. Kind of experiment: Mean arterial pressure was recorded in conscious, normo tensive and unrestrained rats that received an intravenous infusion of drugs at a dose of 4.8 mg/kg. The format is functional, Artery. Summed up:
as §4

Experiment [9] relates to Rattus norvegicus. Kind of experiment: Maximum reduction heart rate of rat at a dose of 4.8 mg/kg. The format is functional. Summed up:
as §4

Experiment [10] concerns the target T1, Adenosine receptor A1. Kind of experiment: Binding affinity for adenosine A1 receptor from rat cortical membrane using [3H]DPCPX without GTP. The method, boiled down: as §2
The test system of experiment [11] is Rattus norvegicus. Description: Mean arterial pressure was recorded of conscious, normo tensive and unrestrained rats that received an intravenous infusion of drugs at a dose of 0.20 mg/kg. The format is functional, Artery. The following applies: dose 0.2 mg/kg. The method, boiled down: as §3
The subject of experiment [12] is Rattus norvegicus. Kind of experiment: Maximum reduction heart rate of rat at a dose of 0.20 mg/kg. The format is functional. The following applies: dose 0.2 mg/kg. The method, boiled down: as §3
Experiment [13] deals with Rattus norvegicus. Description: Maximum reduction heart rate of ratat a dose of 0.20 mg/kg. It counts as functional. The following applies: dose 0.2 mg/kg. The method, boiled down: as §3

Regarding `OC[C@H]1O[C@@H](n2c(NC3CCCC3)nc3c(NC4CCCC4)ncnc32)[C@H](O)[C@@H]1O`, the Ki (usually a measure of affinity in units of concentration, obtained from inhibition or displacement) on Adenosine receptor A1 [1] (read-out: Ki) was 1090 nM; at Adenosine receptor A1 [2], 1280 nM; on Adenosine A2 receptor, 45500 nM. Besides, the GTP shift in [3] stood at 1.2. In the experiment with Rattus norvegicus [4], the Heart rate is given as 329 beats min-1. The same compound had an MAP in the experiment on Rattus norvegicus [5] of 94 mmHg. Moreover, in the experiment with Rattus norvegicus [6], the Reduction is 2% and 3%.

For the compound `CNc1nc2c(N)ncnc2n1[C@@H]1O[C@H](CO)[C@@H](O)[C@H]1O`, the values for the Ki on Adenosine receptor A1 [1] (read-out: Ki), at Adenosine receptor A1 [2] and at Adenosine A2 receptor were 2420 nM, 18600 nM and 1850 nM, respectively. Also, the GTP shift in experiment [3] is 7.7.

As for `CCCCNc1nc2c(NC3CCCC3)ncnc2n1C1O[C@H](CO)[C@@H](O)[C@H]1O` (some centres not stated), the results for the Ki at Adenosine receptor A1 [1] (read-out: Ki), at Adenosine receptor A1 [2] and on Adenosine A2 receptor were 500 nM, 1130 nM and 12400 nM, respectively. Further, the GTP shift in experiment [3] was determined as 2.3. In the experiment on Rattus norvegicus [4], this compound returned a Heart rate of 348 beats min-1. This compound also returned an MAP in the experiment on Rattus norvegicus [5] of 94 mmHg. In the experiment on Rattus norvegicus [6], the Reduction was 8% and 11%.

Regarding `Nc1ncnc2c1nc(NC1CCCC1)n2C1O[C@H](CO)[C@@H](O)[C@H]1O` (some centres not stated), the Ki entry on Adenosine receptor A1 [1] was “Not Active”.

For `CCNc1nc2c(NC3CCCC3)ncnc2n1[C@@H]1O[C@H](CO)[C@@H](O)[C@H]1O`, the figures for the Ki on Adenosine receptor A1 [1] (read-out: Ki), at Adenosine receptor A1 [2] and on Adenosine A2 receptor were 470 nM, 1330 nM and 10100 nM, respectively. In addition, in [3], the GTP shift worked out at 2.8. The same compound had a Heart rate in the experiment with Rattus norvegicus [7] of 350 beats min-1. The MAP in the experiment with Rattus norvegicus [8] stood at 100 mmHg. The Reduction in the experiment with Rattus norvegicus [9] is 25% and 24%.

`CCCNc1nc2c(N)ncnc2n1C1O[C@H](CO)[C@@H](O)[C@H]1O` (some centres not stated): the Ki on Adenosine receptor A1 [1] (read-out: Ki) amounted to 5960 nM; at Adenosine receptor A1 [2] it was 34700 nM; at Adenosine A2 receptor, 4960 nM. Moreover, the GTP shift in [3] worked out at 5.8.

In the case of `CCCNc1ncnc2c1nc(NC1CCCC1)n2C1O[C@H](CO)[C@@H](O)[C@H]1O` (some centres not stated), the Ki at Adenosine receptor A1 [1] (read-out: Ki) is 1590 nM; at Adenosine receptor A1 [2] it was 1760 nM; at Adenosine A2 receptor, 59400 nM. In experiment [3], the GTP shift amounted to 1.1.

For `CCCCNc1ncnc2c1nc(NC1CCCC1)n2[C@@H]1O[C@H](CO)[C@@H](O)[C@H]1O`, the figures for the Ki at Adenosine receptor A1 [1] (read-out: Ki), on Adenosine receptor A1 [2] and on Adenosine A2 receptor were 760 nM, 860 nM and 35300 nM, respectively. Further, in [3], the GTP shift stood at 1.1.

Take `CCNc1ncnc2c1nc(NC1CCCC1)n2[C@@H]1O[C@H](CO)[C@@H](O)[C@H]1O`: the results for the inhibitory constant (Ki) at Adenosine receptor A1 [1] (read-out: Ki), on Adenosine receptor A1 [2] and on Adenosine A2 receptor were 310 nM, 1260 nM and 30200 nM, respectively. Further, the GTP shift in experiment [3] is 4.1.

With `CNc1nc2c(NC3CCCC3)ncnc2n1[C@@H]1O[C@H](CO)[C@@H](O)[C@H]1O`, the Ki worked out at 980 nM at Adenosine receptor A1 [2], 260 nM at Adenosine receptor A1 [10] and 20800 nM at Adenosine A2 receptor. Moreover, the GTP shift in [3] is 3.8. Moreover, in the experiment on Rattus norvegicus [7], the Heart rate was 334 beats min-1. For the same compound, in the experiment on Rattus norvegicus [8], the MAP came to 105 mmHg. In addition, the Reduction with Rattus norvegicus [9] was 34% and 50%.

Regarding `CCCNc1nc2c(NC3CCCC3)ncnc2n1[C@@H]1O[C@H](CO)[C@@H](O)[C@H]1O`, the Ki is 350 nM at Adenosine receptor A1 [1] (read-out: Ki), 1050 nM on Adenosine receptor A1 [2] and 7670 nM on Adenosine A2 receptor. Further, the GTP shift in experiment [3] amounted to 3. In the experiment with Rattus norvegicus [7], this compound had a Heart rate of 344 beats min-1. The MAP in the experiment with Rattus norvegicus [8] worked out at 90 mmHg. In addition, the Reduction in the experiment on Rattus norvegicus [9] is 20% and 15%.

For `CCNc1nc2c(N)ncnc2n1C1O[C@H](CO)[C@@H](O)[C@H]1O` (some centres not stated), the Ki worked out at 6560 nM on Adenosine receptor A1 [1] (read-out: Ki), 23800 nM at Adenosine receptor A1 [2] and 3970 nM at Adenosine A2 receptor. For the same compound, the GTP shift in experiment [3] is 3.6.

Turning to `CCCCNc1nc2c(N)ncnc2n1[C@@H]1O[C@H](CO)[C@@H](O)[C@H]1O`, the results for the Ki at Adenosine receptor A1 [2] and on Adenosine A2 receptor were 45500 nM and 11500 nM, respectively. The GTP shift in experiment [3] stood at 4.

In the case of `CNc1ncnc2c1nc(NC1CCCC1)n2[C@@H]1O[C@H](CO)[C@@H](O)[C@H]1O`, the values for the Ki at Adenosine receptor A1 [1] (read-out: Ki), at Adenosine receptor A1 [2] and at Adenosine A2 receptor were 5610 nM, 15700 nM and 101000 nM, respectively. Besides, the GTP shift in [3] amounted to 2.8.

For the compound `OC[C@H]1O[C@@H](n2cnc3c(NC4CCCC4)ncnc32)[C@H](O)[C@@H]1O` [N6-CYCLOPENTYLADENOSINE], the Ki at Adenosine A2 receptor turned out to be 580 nM. Moreover, the Heart rate with Rattus norvegicus [7] is given as 345 beats min-1. In the experiment with Rattus norvegicus [11], this compound registered an MAP of 109 mmHg. For the same compound, the Reduction with Rattus norvegicus [12] and with Rattus norvegicus [13] was 54% each time.

Source of the values: ChEMBL document CHEMBL1129060, “N6,C8-distributed adenosine derivatives as partial agonists for adenosine A1 receptors” (J Med Chem, 1996).
